From ChEMBL document CHEMBL5038571, “Design and Synthesis of EZH2-Based PROTACs to Degrade the PRC2 Complex for Targeting the Noncatalytic Activity of EZH2” (J Med Chem, 2021) come the findings set out here.

Active and inactive are the calls of the source. No cut-off for these calls is given here.

Test [1] concerns the target T1, Protein cereblon/Histone-lysine N-methyltransferase EZH2 (Homo sapiens) (UniProt Q15910+Q96SW2). The test can be described thus: PROTAC activity at CRBN E3 ligase/EZH2 in PRC2 complex in human WSUDLCL2 cells assessed as reduction in H3K27me3 level incubated for 48 hrs by Western blot analysis. As to conditions: dose 1-10 µM. It counts as cell-based. The procedure, abridged:
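WSU-DLCL-2 cells treated 48 h (1 μM for the single-concentration screen), lysed; SDS-PAGE, nitrocellulose transfer, 5% milk block, primary antibody 4 °C overnight, chemiluminescence. Bands quantified by densitometry, normalized to GAPDH, expressed relative to DMSO-treated cells; mean ± SD of three independent experiments, t-test.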

In test [2] the target is T1, Protein cereblon/Histone-lysine N-methyltransferase EZH2 (Homo sapiens). The test can be described thus: PROTAC activity at CRBN E3 ligase/EZH2 in PRC2 complex in human WSUDLCL2 cells assessed as downregulation of RbAp48 expression at 1 uM pretreated with EPZ6438 for 4 hrs followed by compound addition and measured after 48 hrs by Western blot analysis. The format is cell-based. In a few lines:
(§1)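 WSU-DLCL-2 cells pretreated 4 h with the named inhibitor, then compound added and incubated a further 48 h. EZH2, SUZ12, EED and RbAp48 measured by western blot (nitrocellulose transfer, skim-milk block, primary antibody overnight at 4 °C, chemiluminescent detection).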

Test [3] has the same target. The test can be described thus: PROTAC activity at CRBN E3 ligase/EZH2 in PRC2 complex in human WSUDLCL2 cells assessed as induction of RbAp48 degradation incubated for 48 hrs by Western blot analysis. It counts as cell-based. As to conditions: dose 1-10 µM.
The target is the same in test [4]. The test can be described thus: PROTAC activity at CRBN E3 ligase/EZH2 in PRC2 complex in human WSUDLCL2 cells assessed as induction of RbAp48 degradation at 10 uM incubated for 48 hrs by Western blot analysis. It counts as cell-based.
Test [5] shares this target. The test can be described thus: PROTAC activity at CRBN E3 ligase/EZH2 in PRC2 complex in human WSUDLCL2 cells assessed as induction of SUZ12 degradation at 1 uM measured up to 2 hrs by Western blot analysis. It counts as cell-based. As to conditions: time hrs <=2.
The target is the same in test [6]. The test can be described thus: PROTAC activity at CRBN E3 ligase/EZH2 in PRC2 complex in human WSUDLCL2 cells assessed as induction of EZH2 degradation by measuring reduction in EZH2 protein level at 1 uM measured after 48 to 72 hrs by Western blot analysis. It counts as cell-based. As to conditions: time 48-72 hrs.
For test [7] the target is unchanged. The test can be described thus: PROTAC activity at CRBN E3 ligase/EZH2 in PRC2 complex in human SU-DHL-6 cells assessed as induction of EZH2 degradation by measuring reduction in EZH2 protein level at 1 uM incubated for 48 hrs by Western blot analysis. It counts as cell-based. The procedure, abridged: (§2)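 Cells cultured in DMEM or RPMI 1640 with 10% FBS and 1% penicillin-streptomycin, 37 °C, 5% CO2; exposed to 1 μM compound for 48 h. Lysates run on SDS-PAGE and transferred to nitrocellulose. Blocked 2 h in 5% skim milk, primary antibody overnight at 4 °C, then secondary antibody. Chemiluminescent detection of PRC2 subunits and H3K27me3.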

Test [8] has the same target. The test can be described thus: PROTAC activity at CRBN E3 ligase/EZH2 in PRC2 complex in human SU-DHL-6 cells assessed as induction of SUZ12 degradation by measuring reduction in SUZ12 protein level at 1 uM incubated for 48 hrs by Western blot analysis. It counts as cell-based. The procedure, abridged:
as §2

Test [9] shares this target. The test can be described thus: PROTAC activity at CRBN E3 ligase/EZH2 in PRC2 complex in human DU-145 cells assessed as reduction in H3K27me3 level at 1 uM incubated for 48 hrs by Western blot analysis. It counts as cell-based. In a few lines: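 Cancer cell lines exposed to 1 μM compound for 48 h. Lysates immunoblotted (SDS-PAGE, nitrocellulose, 5% milk block, primary antibody overnight at 4 °C) for EZH2, SUZ12, EED, RbAp48 and H3K27me3. Bands quantified by densitometry and normalized to GAPDH.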

For test [10] the target is unchanged. The test can be described thus: PROTAC activity at CRBN E3 ligase/EZH2 in PRC2 complex in human SK-OV-3 cells assessed as induction of SUZ12 degradation by measuring reduction in SUZ12 protein level at 1 uM incubated for 48 hrs by Western blot analysis. It counts as cell-based. In a few lines: as §2
For test [11] the target is unchanged. The test can be described thus: PROTAC activity at CRBN E3 ligase/EZH2 in PRC2 complex in human SK-OV-3 cells assessed as reduction in H3K27me3 level at 1 uM incubated for 48 hrs by Western blot analysis. It counts as cell-based. In a few lines:
as §2

The target is the same in test [12]. The test can be described thus: PROTAC activity at CRBN E3 ligase/EZH2 in PRC2 complex in human WSUDLCL2 cells assessed as effect on EZH2 mRNA expression at 1 uM incubated for 48 hrs by RT-qPCR analysis. The format is cell-based. The procedure, abridged: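 WSU-DLCL-2 cells treated 48 h with 1 μM compound. Total RNA extracted with Trizol and reverse-transcribed. SYBR qPCR run as 95 °C 30 s, then 40 cycles of 95 °C 6 s and 60 °C 20 s. PRC2 subunit mRNA normalized to the DMSO-treated group; mean SD, t-test.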

Test [13] shares this target. The test can be described thus: PROTAC activity at CRBN E3 ligase/EZH2 in PRC2 complex in human WSUDLCL2 cells assessed as downregulation of EED expression at 1 uM pretreated with MG-132 for 4 hrs followed by compound addition and measured after 48 hrs by Western blot analysis. The format is cell-based. The procedure, abridged: as §1
Test [14] shares this target. The test can be described thus: PROTAC activity at CRBN E3 ligase/EZH2 in PRC2 complex in human WSUDLCL2 cells assessed as increase in EED ubiquitination at 1 uM measured after 48 hrs by co-immunoprecipitation assay. It counts as cell-based. The procedure, abridged:
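WSU-DLCL-2 cells treated with 1 μM compound for 48 h and lysed in RIPA buffer. Lysates incubated with antibodies overnight at 4 °C, then 3 h with Protein G agarose beads at 4 °C. Proteins eluted in IP buffer and ubiquitination of the target probed by immunoblot.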

Test [15] has as its system Pfeiffer. The test can be described thus: Upregulation of TNFRSF21 mRNA expression in human Pfeiffer cells at 1 uM incubated for 48 hrs by qRT-PCR analysis. The format is functional, cell-based. In a few lines:
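WSU-DLCL-2 or Pfeiffer cells treated 48 h. Trizol RNA extraction, reverse transcription, SYBR qPCR (95 °C 30 s; 40 cycles of 95 °C 6 s, 60 °C 20 s). mRNA normalized to DMSO-treated cells; mean ± SD of three independent experiments, t-test.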

The subject of the next test is NCI-H1299. The test can be described thus: Downregulation of TACC3 mRNA expression in human NCI-H1299 cells at 10 uM incubated for 48 hrs by qRT-PCR analysis. It counts as functional, cell-based. The procedure, abridged:
(§3)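 Cells treated 48 h. Total RNA extracted with Trizol, reverse-transcribed, and SYBR RT-qPCR run: 95 °C 30 s, then 40 cycles of 95 °C 6 s and 60 °C 20 s. mRNA normalized to the DMSO-treated group. Mean SD of three independent experiments, t-test versus DMSO.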

Test [16] deals with MDA-MB-468. The test can be described thus: Downregulation of […] mRNA expression in human MDA-MB-468 cells at 10 uM incubated for 48 hrs by qRT-PCR analysis. The format is functional, cell-based. The procedure, abridged:
as §3

For test [17], the system named is MDA-MB-468. The test can be described thus: Downregulation of CHEK1 mRNA expression in human MDA-MB-468 cells at 10 uM incubated for 48 hrs by qRT-PCR analysis. The format is functional, cell-based. The procedure, abridged: as §3
Test [18] has as its system Pfeiffer. The test can be described thus: Antiproliferative activity against human Pfeiffer cells harboring EZH2-A677G mutant assessed as inhibition of cell growth incubated for 3 to 7 days by optical microscopic analysis (Rvb= 0.49 uM). It counts as functional, cell-based.

T1 sequence (Q15910 whole entry, looked up): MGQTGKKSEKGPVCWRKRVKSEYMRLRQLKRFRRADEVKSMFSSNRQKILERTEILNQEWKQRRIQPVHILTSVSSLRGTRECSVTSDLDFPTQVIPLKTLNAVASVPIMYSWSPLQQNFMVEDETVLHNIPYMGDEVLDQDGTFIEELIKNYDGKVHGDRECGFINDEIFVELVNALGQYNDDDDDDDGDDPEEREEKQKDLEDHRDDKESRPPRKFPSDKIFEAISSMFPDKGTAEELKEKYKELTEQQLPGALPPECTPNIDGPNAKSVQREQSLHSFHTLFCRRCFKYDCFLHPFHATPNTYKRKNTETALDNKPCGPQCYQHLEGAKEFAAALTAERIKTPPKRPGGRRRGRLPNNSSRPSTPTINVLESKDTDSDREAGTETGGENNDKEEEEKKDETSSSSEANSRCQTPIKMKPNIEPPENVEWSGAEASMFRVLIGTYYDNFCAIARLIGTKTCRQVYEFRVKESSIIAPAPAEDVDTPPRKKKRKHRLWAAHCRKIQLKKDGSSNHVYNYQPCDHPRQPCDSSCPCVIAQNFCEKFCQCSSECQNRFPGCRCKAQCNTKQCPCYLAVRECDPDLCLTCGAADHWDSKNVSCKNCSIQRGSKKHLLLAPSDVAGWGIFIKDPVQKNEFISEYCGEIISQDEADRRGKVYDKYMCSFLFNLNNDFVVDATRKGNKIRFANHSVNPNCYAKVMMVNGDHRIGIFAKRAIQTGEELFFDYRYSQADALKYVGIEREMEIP
T1 sequence (Q96SW2 whole entry, looked up): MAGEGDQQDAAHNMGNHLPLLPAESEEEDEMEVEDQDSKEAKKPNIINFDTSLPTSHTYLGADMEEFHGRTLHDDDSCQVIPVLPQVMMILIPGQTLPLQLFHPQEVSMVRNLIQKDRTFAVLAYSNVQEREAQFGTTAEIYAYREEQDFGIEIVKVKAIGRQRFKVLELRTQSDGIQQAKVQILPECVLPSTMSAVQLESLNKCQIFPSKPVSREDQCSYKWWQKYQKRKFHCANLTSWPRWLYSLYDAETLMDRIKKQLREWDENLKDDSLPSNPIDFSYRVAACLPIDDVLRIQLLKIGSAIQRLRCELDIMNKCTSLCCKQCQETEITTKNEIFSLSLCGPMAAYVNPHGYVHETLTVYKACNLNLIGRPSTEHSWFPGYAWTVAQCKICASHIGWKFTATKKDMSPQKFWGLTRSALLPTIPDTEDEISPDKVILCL

Turning to `CCN(c1cc(-c2ccc(CN3CCN(CCCCCCCOc4cccc5c4C(=O)N(C4CCC(=O)NC4=O)C5=O)CC3)cc2)cc(C(=O)NCc2c(C)cc(C)[nH]c2=O)c1C)C1CCOCC1` (centres undefined), the Activity entry in [1] and in [3] was “Dose-Dependent Effect” throughout. The outcome in test [2], in [4], in test [5], in test [12] and in [13] was inactive. Further, the result in [6], in test [7], in test [8], in test [9], in test [10] and in test [11] was Active. Besides, the outcome (in test [14]; in the test with Pfeiffer [15]; with NCI-H1299; in the test with MDA-MB-468 [16]; in the test with MDA-MB-468 [17]) was Active. Further, the IC50 in the test on Pfeiffer [18] is 0.21 µM.
